High-throughput results from PubChem.
An excerpt weighted towards active compounds, which were near 2.2% of everything screened.
APJ antagonist = antagonists of human apelin receptor APJ, primary screen, CHO-K1 cells, beta-arrestin complementation, luminescence | AID 2521, 2010 | inhibition, % at 20 µM | P35414 | hit rate 0.32% among 330,000;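 active = inhibition above about 40% at 20 µM, limit read from the data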;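 note: cells challenged with 10 nM apelin-13 agonist together with compound; plate controls were apelin-13 plus DMSO wells for no effect and DMSO wells lacking apelin-13 for full effect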
CCR6 antagonist = CCR6 receptor antagonists, primary screen, cell-based, CHO-K1, luminescence, beta-arrestin, uHTS. C-C chemokine receptor type 6 (Homo sapiens), P51684. CHO-K1 CCR6 PathHunter beta-arrestin, CCL20-stimulated. inhibition, % at 20 µM. hit rate 0.49% among 340,000. AID 493098, 2011;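 active = compounds whose inhibition of the agonist-driven luminescence signal at 20 µM reaches about 50%, limit read from the data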;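 note: cells stimulated with CCL20 at 14 nM final; plate controls were DMSO with CCL20 for no effect and DMSO without agonist for full effect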
m5-HT2A agonist = mouse Htr2a agonists via beta-arrestin recruitment, primary screen, cell-based, luminescence; 5-hydroxytryptamine receptor 2A (Mus musculus), P35363; CHO-K1 mHTR2A beta-arrestin complementation; percent of 30 µM serotonin response; activation, % at 7.6 µM; hit rate 0.66% among 360,000; AID 624169, 2012;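 active = activation above a run cutoff, the mean activation of all tested compounds plus 3 SD, cut at about 14% in these data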;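 note: 0% = plate median of compound wells and 100% = 30 µM serotonin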
EBI2 antag = EBI2 receptor antagonists, beta-arrestin recruitment, primary screen, cell-based, luminescence, 7a,25-OHC stimulation, uHTS; inhibition, % at 5 µM; 7a,25-OHC stimulated; hit rate 0.81% among 360,000; G-protein coupled receptor 183 (Homo sapiens), P32249; in the data active = inhibition above about 38%;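 note: enzyme fragment complementation signal reports receptor beta-arrestin coupling in cells; 0% = agonist plus DMSO wells and 100% = wells without agonist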
Target sequence (P32249 whole entry, looked up, the tested form may be a part): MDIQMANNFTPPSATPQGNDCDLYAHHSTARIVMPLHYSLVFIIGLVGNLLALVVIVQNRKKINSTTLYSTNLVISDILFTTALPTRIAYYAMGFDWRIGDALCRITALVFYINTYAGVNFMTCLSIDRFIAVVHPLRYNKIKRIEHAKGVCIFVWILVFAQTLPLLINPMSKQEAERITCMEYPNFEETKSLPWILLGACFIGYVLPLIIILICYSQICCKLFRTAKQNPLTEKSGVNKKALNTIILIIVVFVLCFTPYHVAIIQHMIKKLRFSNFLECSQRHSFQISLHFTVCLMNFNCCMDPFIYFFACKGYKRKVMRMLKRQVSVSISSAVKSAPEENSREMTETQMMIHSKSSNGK
APJ ag = agonists of human apelin receptor APJ, primary screen, CHO-K1 cells, PathHunter beta-arrestin, luminescence; P35414; 0% DMSO wells, 100% apelin; activation, % at 20 µM; hit rate 0.11% among 330,000; AID 2520, 2010;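 active = activation more than six SD over the plate average, tested at 20 µM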;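 note: 0% = DMSO alone and 100% = apelin-13 at 10 nM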
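Assay system – PathHunter CHO-K1 APJ (AGTRL-1) beta-arrestin reporter cells · Compound – one dose, 20 µM compound, 1% DMSO · Timing – compound 90 min 25 °C, reagent 1 h · Measured by – luminescence from split beta-galactosidase complementation, Galacton Star/Emerald II substrate · Measure – beta-arrestin recruitment to APJ as agonist activity, luminescent signal · Benchmarks – DMSO vs Apelin-13 10 nM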
CXCR6 inh = CXCR6 receptor inhibitors, primary screen, cell-based, beta-arrestin, luminescence, CHO-K1 PathHunter, 1536-well | AID 602244, 2012 | hit rate 0.36% among 360,000 | inhibition, % at 20 µM | C-X-C chemokine receptor type 6 (Homo sapiens), O00574; in the data active = inhibition above about 34%, passing the limit was not always enough;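 note: antagonist mode with CXCL16 agonist at 10 nM final; 0% = 10 nM CXCL16 with DMSO and 100% = unstimulated wells without agonist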
Target sequence (O00574 whole entry, looked up): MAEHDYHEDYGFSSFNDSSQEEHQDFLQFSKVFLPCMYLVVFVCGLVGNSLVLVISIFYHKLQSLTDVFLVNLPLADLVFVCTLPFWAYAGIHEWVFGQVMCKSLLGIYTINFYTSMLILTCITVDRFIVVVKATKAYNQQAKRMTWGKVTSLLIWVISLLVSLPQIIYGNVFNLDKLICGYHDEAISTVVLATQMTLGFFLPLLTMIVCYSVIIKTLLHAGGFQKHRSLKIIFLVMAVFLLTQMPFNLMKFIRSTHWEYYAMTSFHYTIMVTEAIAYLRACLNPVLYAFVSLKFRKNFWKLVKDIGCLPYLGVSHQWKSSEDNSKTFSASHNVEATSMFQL
EBI2 antag conf = EBI2 antagonist hit retest, beta-arrestin, confirmation, cell-based, single concentration, luminescence, 7a,25-OHC stimulation; shares compounds with EBI2 antag; 7a,25-OHC antagonism; inhibition, % at 5 µM; hit rate 29% among 2,400;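 active = inhibition of at least 50%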
EBI2 ag = EBI2 agonist activity of antagonist hits, confirmation, counter-screen for EBI2 antagonist project, cell-based, single concentration, agonist mode, luminescence; 2,400 tested, under 10 active; shares compounds with EBI2 antag; EBI2-expressing cells, 60 min; 0% vehicle, 100% 7α,25-dihydroxycholesterol control; AID 652000, 2013; activation, % at 5 µM;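 active = activation of at least 50%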
bGal counter = E. coli beta-galactosidase enzyme inhibition, confirmation, counter-screen for EBI2 antagonist project, biochemical, luminescence, single concentration; shares compounds with EBI2 antag; purified beta-galactosidase, luminescent Galacton Star, 15 min; inhibition, % at 5 µM; hit rate 1% among 2,400;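 active = replicate-average signal at least 3 plate SD below neutral wells, shown as high inhibition, flagging enzyme-inhibiting false positives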;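 note: 0% = DMSO wells with enzyme and 100% = wells lacking enzyme; higher means stronger loss of beta-gal luminescence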
* = called active by the depositor; . = not tested or not shown.

SMILES	APJ antagonist	CCR6 antagonist	m5-HT2A agonist	EBI2 antag	APJ ag	CXCR6 inh	EBI2 antag conf	EBI2 ag	bGal counter
COc1ccccc1N(CC(=O)NCCSc1ccccc1)S(=O)(=O)c1ccccc1	-25	18	-6	50*	-4	3	33	-2	-7
O=C(NCc1ccccc1)C(C1CC1)n1c(-c2cccs2)nc2ccccc21 (stereo not given)	.	.	1	-4	.	.	.	.	.
CN(c1ccccc1)S(=O)(=O)c1cccc(NC(=O)c2ccc(Cl)c([N+](=O)[O-])c2)c1	7	6	-4	46*	7	-3	65*	1	5
COc1ccc(NC(=O)c2ccc(C(=O)c3cc(OC)ccc3OC)cc2)cc1	2	6	-15	48*	-3	-5	6	0	6
CCn1cc(/C=C(\NC(=O)c2ccccc2F)C(=O)N2CCN(C)CC2)c2ccccc21	.	.	0	7	.	-1	.	.	.
O=C1Nc2ccc([N+](=O)[O-])cc2C1(O)N1CCCCC1 (stereo not given)	9	-6	-2	-3	2	7	.	.	.
CCOC(=O)N1CCN(C(=O)COc2cc(C)c(Cl)c(C)c2)CC1	8	9	0	83*	-4	0	63*	1	-2
CCCCC[C@@H](C)N1C[C@@H](COCc2ccccc2)Oc2cc(N3CC[C@H](O)C3)ccc2S1(=O)=O	.	.	-1	53*	.	3	18	-2	-14
COC(=O)c1ccc2c(=O)n(CCCN3CCOCC3)c(=S)[nH]c2c1	11	3	1	3	1	0	.	.	.
CCOc1ccc(NC(=S)Nc2ccc(OCc3ccccc3)cc2)cc1	8	14	2	58*	5	-4	36	0	-13
O=C1c2cccc3cccc(c23)C(=O)N1CCN1CCN(CC(O)COc2ccc3ccccc3c2)CC1 (stereo not given)	10	-1	-3	49*	-3	-2	19	0	4
O=C(c1ccccc1)C1CCN(C(=O)c2ccc(Cl)cc2)CC1	4	10	2	86*	-3	-1	73*	2	5
COC(=O)[C@@]1(Cc2ccc(OC)cc2)[C@H]2c3cc(C(=O)N4CCCC4)n(CCc4ccc(OC)c(Br)c4)c3C[C@H]2CN1C(=O)c1ccccc1	.	.	-1	44*	.	15	5	-1	-13
CCOC(=O)N1CCN(C(=O)c2ccc3ccccc3c2)CC1	-2	15	1	68*	0	-3	31	-1	-10
Cc1ccccc1Cn1c(C)c(C(=O)NCCC#N)sc1=O	.	.	-2	0	.	1	.	.	.
COc1ccc(N2CCN(C(=O)c3cc4cc(Cl)ccc4[nH]3)CC2)cc1	-25	-4	6	75*	0	-8	59*	2	6
COc1ccc(NC(=O)C2c3ccccc3OCC(=O)N2Cc2cccnc2)cc1 (stereo not given)	.	.	9	-7	.	-9	.	.	.
CCOC(=O)CSc1nc2nc(Cl)c(Cl)nc2[nH]1	.	.	3	0	.	0	.	.	.
COc1ccc(C(C#N)=C2C=CC(=NO)C=C2)cc1	-19	32	9	-11	-5	16	.	.	.
O=C(CC1CC1)Nc1ccc2c(c1)[C@H]1C[C@H](CC(=O)N3CCc4ccccc4C3)O[C@@H](CO)[C@H]1O2	.	.	-5	-2	.	2	.	.	.
CCOC(=O)[C@]12CCCC=C1N(Cc1ccccc1)C(=O)[C@H](CC(=O)NCC1CCCCC1)C2	.	.	-1	8	.	.	.	.	.
CCN(c1ccc(NC(=O)COC(=O)c2ccc(C)s2)cc1)C(C)C	0	3	-3	50*	1	4	34	0	7
c1ccc(-c2cn(-c3ccccc3)c3ncnc(NCCCN4CCOCC4)c23)cc1	13	10	-4	62*	0	8	18	-1	-10
O=C1/C(=C\c2cccc(O)c2)SC(=S)N1Cc1ccccc1	18	10	1	-2	-3	6	.	.	.
COc1cccc(Nc2nc(C(N)C3CCCCC3)cs2)n1 (stereo not given)	.	.	-1	-2	.	-10	.	.	.
SMILES	APJ antagonist	CCR6 antagonist	m5-HT2A agonist	EBI2 antag	APJ ag	CXCR6 inh	EBI2 antag conf	EBI2 ag	bGal counter
FC(F)Oc1ccc(NC(=S)NCc2ccccc2)cc1	-17	-6	-2	-4	0	0	.	.	.
COc1ccccc1N(CC(=O)NCCSc1ccc(Cl)cc1)S(C)(=O)=O	1	6	-4	80*	-2	-5	62*	1	4
Cc1ccc(S(=O)(=O)N2C[C@H]3n4c(=O)ccc(=O)n4C[C@H](OC(=O)NCc4ccco4)[C@@]3(O)C2)cc1	.	.	6	-6	.	2	.	.	.
COC(=O)CC1OCC=C2CN3CCC45C6=CC(=O)C(=O)C([N+](=O)[O-])=C6NC4C1C2CC35 (stereo not given)	.	.	-1	-28	.	-18	.	.	.
C[C@H]1Cn2cnc(C(=O)Nc3ccc(CNC(=O)OC(C)(C)C)cc3)c2C(=O)N1	.	.	-3	-16	.	-11	.	.	.
Cc1nn(C)c(C)c1S(=O)(=O)N(CC(=O)Nc1ccccn1)c1ccc(C(C)C)cc1	-78	13	-5	-3	-4	6	.	.	.
CCn1cc(C(=O)NN)c(=O)c2cc(F)c(NC3CCCCC3)cc21	6	3	6	91*	1	7	62*	1	1
COc1cc(OC)c(C=NNC(=S)NC23CC4CC(CC(C4)C2)C3)c(OC)c1	.	20	-3	54*	.	9	12	0	-5
O=C(c1ccc(-n2cccc2)cc1)N1CCN(Cc2ccccc2)CC1	6	6	-4	84*	-1	-2	73*	-1	-13
O=C(COc1ccc2cc(Br)ccc2c1)N1CCCC1	6	3	-7	69*	4	0	44	2	8
O=C(NCCS(=O)(=O)c1ccc(Br)cc1)c1ccccc1	9	1	0	-6	-10	-15	.	.	.
